# Experimental data reported in paper PMC10947786 (ACS synthetic biology, 2024).
# Experiments:
# [1] = Solubility in water; assay type: physicochemical; settings: purified peptide
# [2] = Hydrogen-deuterium exchange MS; assay type: physicochemical; settings: 3:7 D2O:acetonitrile, MALDI-TOF MS (Figure S13); for Hydrogen-deuterium exchange, deuteration within 1 min: 1 min timescale
# How it was run: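 Purified peptide was dried under vacuum and redissolved in 3:7 D2O:acetonitrile. At set time points over 24 h, aliquots were quenched by spotting onto the MALDI target with saturated sinapinic acid in 3:7 D2O:acetonitrile + 0.1% formic acid (pH = 2). Deuterium uptake was read by MALDI-TOF MS.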
Substance,solubility in water [1] [mg/mL],"Hydrogen-deuterium exchange, deuteration within 1 min [2]","Hydrogen-deuterium exchange, deuteration within 24 h [2]"
mycetolassin-15,> 20,only a fraction of the exchangeable protons were deuterated,not fully deuterated
mycetolassin-18,> 20,only a fraction of the exchangeable protons were deuterated,not fully deuterated
